ChEMBL document CHEMBL4680254, “Design, synthesis and discovery of 2(1H)-quinolone derivatives for the treatment of pulmonary fibrosis through inhibition of TGF-β/smad dependent and independent pathway” (Eur J Med Chem, 2020)

Assays:
NRK-49F = test: Inhibition of TGF-beta-induced collagen accumulation in rat NRK-49F cells at 10 uM incubated for 2 days by PSR staining based microscopic analysis relative to control; type: functional; settings: 48 h, time 2 day
In short: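 NRK-49F cells were grown 3 days in DMEM with 5% FBS, then 2 days in DMEM with 1% ITS. Next came 2 days with TGF-β 5 ng/ml plus or minus compound 10 µM. Cells were fixed in 4% paraformaldehyde and stained 4 h with 0.1% Picrosirius Red, then rinsed with acetic acid. Dye was eluted with 0.1 M NaOH and OD read at 540 nm. Inhibition = […] ×100%, in triplicate.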

[1] = Cytotoxicity against rat NRK-49F cells assessed as cell survival rate at 10 uM incubated for 72 hrs by MTT assay; type: cell-based; settings: read-out: Activity
In short: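 NRK-49F cells were seeded at 0.5×10^5 cells/ml, cultured overnight, then exposed to compound 10 µM for 72 h. MTT was added and incubated 4 h, formazan dissolved in DMSO and absorbance read. Survival = (treated − zero)/(blank − zero) A ×100%, done in triplicate.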

Row | SMILES | inhibition at 10 µM (NRK-49F) [%] | viability at 72 h, 10 µM [1] [%]
1 | CCN(CC)CC(=O)Nc1ccc(Sc2cc(=O)[nH]c3ccccc23)cc1 | 58.6 | 85.5
2 | CN1CCN(CC(=O)Nc2ccc(Oc3cc(=O)[nH]c4ccccc34)cc2)CC1 | 43.7 | 80.2
3 | CCN1CCN(CC(=O)Nc2ccc(Sc3cc(=O)[nH]c4ccccc34)cc2)CC1 | 56.6 | 78
4 | CCNCC(=O)Nc1ccc(Oc2cc(=O)[nH]c3ccccc23)c(F)c1 | 50.6 | 99.3
5 | CC(C)(C)OC(=O)N1CCN(CC(=O)Nc2ccc(Oc3cc(=O)[nH]c4ccccc34)cc2)CC1 | 76.2 | 75.6
6 | O=C(CNC1CCOCC1)Nc1ccc(Sc2cc(=O)[nH]c3ccccc23)cc1 | 53 | 83.9
7 | CN1CCN(CC(=O)Nc2ccc(Nc3cc(=O)[nH]c4ccccc34)cc2)CC1 | 38.9 | 78
8 | O=C(CN1CCCCC1)Nc1ccc(Oc2cc(=O)[nH]c3ccccc23)cc1 | 27.4 | 78.5
9 | CC(C)(C)OC(=O)N1CCN(CC(=O)Nc2ccc(Oc3ccc4ccc(=O)[nH]c4c3)c(F)c2)CC1 | 76.4 | 89.7
10 | O=C(CN1CCCC1)Nc1ccc(Nc2cc(=O)[nH]c3ccccc23)cc1 | 59.9 | 72.5
11 | CN(C)C1CCN(CC(=O)Nc2ccc(Sc3cc(=O)[nH]c4ccccc34)cc2)CC1 | 51.1 | 80.3
12 | CC(C)(C)OC(=O)N1CCN(CC(=O)Nc2ccc(Nc3cc(=O)[nH]c4ccccc34)cc2)CC1 | 73.3 | 67.5
13 | O=C(CN1CCN(C(=O)C2CC2)CC1)Nc1ccc(Oc2ccc3ccc(=O)[nH]c3c2)c(F)c1 | 56.6 | 98.2
14 | CC(C)(C)N1CCN(CC(=O)Nc2ccc(Oc3cc(=O)[nH]c4ccccc34)cc2)CC1 | 73.2 | 92.7
15 | O=C(CN1CCOCC1)Nc1ccc(Oc2cc(=O)[nH]c3ccccc23)c(F)c1 | 47.3 | 90.8
16 | CCNCC(=O)Nc1ccc(Oc2cc(=O)[nH]c3ccccc23)cc1 | 25.4 | 89.2
17 | CC(C)(C)N1CCN(CC(=O)Nc2ccc(Oc3ccc4ccc(=O)[nH]c4c3)c(F)c2)CC1 | 67.7 | 89.8
18 | O=C(CN1CCCCC1)Nc1ccc(Sc2cc(=O)[nH]c3ccccc23)cc1 | 28.4 | 93.5
19 | CC1CCN(CC(=O)Nc2ccc(Nc3cc(=O)[nH]c4ccccc34)cc2)CC1 | 20.1 | 82.5
20 | CCN(CC)CC(=O)Nc1ccc(Oc2cc(=O)[nH]c3ccccc23)c(F)c1 | 58.8 | 106
21 | O=C(CN1CCN(C(=O)C2CC2)CC1)Nc1ccc(Oc2cc(=O)[nH]c3ccccc23)cc1 | 78.3 | 92.2
22 | CC(C)(C)OC(=O)N1CCN(CC(=O)Nc2ccc(Sc3cc(=O)[nH]c4ccccc34)cc2)CC1 | 72.4 | 71.2
23 | O=C(CN1CCOCC1)Nc1ccc(Sc2cc(=O)[nH]c3ccccc23)cc1 | 53.4 | 77.4
24 | CN1CCN(CC(=O)Nc2ccc(Oc3cc(=O)[nH]c4ccccc34)c(F)c2)CC1 | 73.9 | 99
25 | O=C(CN1CCOCC1)Nc1ccc(Nc2cc(=O)[nH]c3ccccc23)cc1 | 40.9 | 81.9
26 | CC(=O)N1CCN(CC(=O)Nc2ccc(Sc3cc(=O)[nH]c4ccccc34)cc2)CC1 | 39.4 | 101
27 | CCN1CCN(CC(=O)Nc2ccc(Oc3cc(=O)[nH]c4ccccc34)cc2)CC1 | 41.7 | 91.7
28 | CC(=O)N1CCN(CC(=O)Nc2ccc(Oc3cc(=O)[nH]c4ccccc34)cc2)CC1 | 50 | 96.3

Row | SMILES | inhibition at 10 µM (NRK-49F) [%] | viability at 72 h, 10 µM [1] [%]
29 | CC1CCN(CC(=O)Nc2ccc(Sc3cc(=O)[nH]c4ccccc34)cc2)CC1 | 28.6 | 116
30 | O=C(CN1CCCC1)Nc1ccc(Oc2cc(=O)[nH]c3ccccc23)c(F)c1 | 49.5 | 96.4
31 | CN(C)C1CCN(CC(=O)Nc2ccc(Oc3cc(=O)[nH]c4ccccc34)c(F)c2)CC1 | 60.7 | 98.6
32 | O=C(CN1CCOCC1)Nc1ccc(Oc2cc(=O)[nH]c3ccccc23)cc1 | 59.3 | 95.7
33 | CCN1CCN(CC(=O)Nc2ccc(Nc3cc(=O)[nH]c4ccccc34)cc2)CC1 | 46 | 64.8
34 | O=C(CN1CCCCC1)Nc1ccc(Nc2cc(=O)[nH]c3ccccc23)cc1 | 24.4 | 75.4
35 | O=C(CN1CCCCC1)Nc1ccc(Oc2cc(=O)[nH]c3ccccc23)c(F)c1 | 38.3 | 87.2
36 | O=C(CN1CCNCC1)Nc1ccc(Oc2cc(=O)[nH]c3ccccc23)c(F)c1 | 60.3 | 93.3
37 | CC(C)(C)OC(=O)N1CCN(CC(=O)Nc2ccc(Oc3ccc4[nH]c(=O)ccc4c3)c(F)c2)CC1 | 57.4 | 85.6
38 | CC(=O)N1CCN(CC(=O)Nc2ccc(Oc3cc(=O)[nH]c4ccccc34)c(F)c2)CC1 | 42.7 | 108
39 | CC1CCN(CC(=O)Nc2ccc(Oc3cc(=O)[nH]c4ccccc34)c(F)c2)CC1 | 45.9 | 105
40 | O=C(CNC1CCOCC1)Nc1ccc(Oc2cc(=O)[nH]c3ccccc23)c(F)c1 | 53.9 | 90.8
41 | CN(C)C1CCN(CC(=O)Nc2ccc(Oc3cc(=O)[nH]c4ccccc34)cc2)CC1 | 43.9 | 81.2
42 | O=C(CNC1CCOCC1)Nc1ccc(Nc2cc(=O)[nH]c3ccccc23)cc1 | 50 | 83.5
43 | CN1CCN(CC(=O)Nc2ccc(Sc3cc(=O)[nH]c4ccccc34)cc2)CC1 | 40 | 86.7
44 | CCNCC(=O)Nc1ccc(Nc2cc(=O)[nH]c3ccccc23)cc1 | 28.7 | 83.7
45 | CCNCC(=O)Nc1ccc(Sc2cc(=O)[nH]c3ccccc23)cc1 | 51.1 | 87.7
46 | O=C(CNC1CCOCC1)Nc1ccc(Oc2cc(=O)[nH]c3ccccc23)cc1 | 46 | 96
47 | O=C(CN1CCCC1)Nc1ccc(Oc2cc(=O)[nH]c3ccccc23)cc1 | 68 | 82.2
48 | CC1CCN(CC(=O)Nc2ccc(Oc3cc(=O)[nH]c4ccccc34)cc2)CC1 | 31.5 | 79.9
49 | CCN(CC)CC(=O)Nc1ccc(Nc2cc(=O)[nH]c3ccccc23)cc1 | 44.2 | 82.6
50 | CC(C)(C)N1CCN(CC(=O)Nc2ccc(Oc3ccc4[nH]c(=O)ccc4c3)c(F)c2)CC1 | 61.5 | 83.3
51 | CN(C)C1CCN(CC(=O)Nc2ccc(Nc3cc(=O)[nH]c4ccccc34)cc2)CC1 | 50.2 | 83.5
52 | CC(=O)N1CCN(CC(=O)Nc2ccc(Nc3cc(=O)[nH]c4ccccc34)cc2)CC1 | 39 | 72.5
53 | CCN1CCN(CC(=O)Nc2ccc(Oc3cc(=O)[nH]c4ccccc34)c(F)c2)CC1 | 49.1 | 89.6
54 | O=C(CN1CCN(C(=O)C2CC2)CC1)Nc1ccc(Oc2ccc3[nH]c(=O)ccc3c2)c(F)c1 | 34.6 | 95.2
55 | O=C(CN1CCNCC1)Nc1ccc(Oc2cc(=O)[nH]c3ccccc23)cc1 | 58.1 | 95.1
